Data published in ChEMBL document CHEMBL1795266, “Synthesis and evaluation of monoamidoxime derivatives: toward new antileishmanial compounds” (Eur J Med Chem, 2011).

How the values were obtained:
[1] = Selectivity index, ratio of IC50 for mouse J774A1 cells to IC50 for Leishmania donovani MHOM/IN/OO/DEVI promastigote; format: toxicity, cell-based, J774.A1; conditions: read-out: Ratio IC50
[2] = test system: Leishmania donovani; assay: Antileishmanial activity against Leishmania donovani MHOM/IN/00/DEVI promastigote after 72 hrs by MTT assay; format: functional, organism-based
Outline: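 Promastigotes were seeded at 10⁶ parasites/mL in medium containing penicillin and streptomycin, with a range of compound concentrations in duplicate (DMSO under 0.5% v/v final). After MTT addition, plates stood 6 h at 27 °C and were spun at 900 G for 10 min. The pellet was dissolved in DMSO and read at 570 nm. IC50 (50% loss of metabolic activity versus control) came from nonlinear dose-response regression.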

[3] = test system: J774.A1; assay: Cytotoxic activity against mouse J774A1 cells after 72 hrs by MTT assay; format: cell-based; conditions: J774.A1, 72 h
Outline: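 J774A.1 macrophages were grown in medium with 10% FCS, 2 mM L-glutamine, penicillin and streptomycin. Cells were seeded at 5 × 10⁴ cells/mL with a concentration range in duplicate (DMSO under 0.5% v/v final) and held 72 h at 37 °C, 6% CO₂. MTT was added at 0.5 mg/mL in RPMI 1640 for 2 h at 37 °C. Formazan was dissolved in DMSO and read at 570 nm. IC50 came from nonlinear regression, as the mean of three independent experiments.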

Row | Structure (SMILES) | selectivity ratio [1] | IC50 [2] [µM] | IC50 [3] [µM]
1 | CC1(Cc2ccccc2)CC(S(=O)(=O)c2ccc(C(F)(F)F)cc2)=C(c2ccc(/C(N)=N/O)cc2)O1 (stereo unspecified) | 3.87 | 7.89 | 30.5
2 | CC1(Cc2ccccc2)CC(S(=O)(=O)c2ccc(F)cc2)=C(c2ccc(/C(N)=N/O)cc2)O1 (stereo unspecified) | 6.37 | 7.15 | 45.5
3 | CC1(Cc2ccccc2)CC(S(=O)(=O)c2ccc(Cl)cc2)=C(c2ccc(/C(N)=N/O)cc2)O1 (stereo unspecified) | 3.71 | 7.4 | 27.4
4 | CC1(Cc2ccccc2)CC(S(=O)(=O)c2ccc(Br)cc2)=C(c2ccc(/C(N)=N/O)cc2)O1 (stereo unspecified) | 3.85 | 5.21 | 20.1
5 | CC1(Cc2ccccc2)CC(S(=O)(=O)c2ccc(I)cc2)=C(c2ccc(/C(N)=N/O)cc2)O1 (stereo unspecified) | 1.72 | 6.89 | 11.8
6 | CC1(Cc2ccccc2)CC(S(=O)(=O)c2ccc([N+](=O)[O-])cc2)=C(c2ccc(/C(N)=N/O)cc2)O1 (stereo unspecified) | 2.61 | 19.4 | 50.6
7 | COc1ccc(S(=O)(=O)C2=C(c3ccc(/C(N)=N/O)cc3)OC(C)(Cc3ccccc3)C2)cc1 (stereo unspecified) | 1.21 | 7.49 | 9.03
8 | CC1(Cc2ccccc2)CC(S(=O)(=O)c2ccc(/C(N)=N\O)cc2)=C(c2ccc(C(F)(F)F)cc2)O1 (stereo unspecified) | 1.4 | 8.46 | 11.9
9 | CC1(Cc2ccccc2)CC(S(=O)(=O)c2ccc(/C(N)=N\O)cc2)=C(c2ccc(F)cc2)O1 (stereo unspecified) | 1.18 | 30.7 | 36.2
10 | CC1(Cc2ccccc2)CC(S(=O)(=O)c2ccc(/C(N)=N\O)cc2)=C(c2ccc(Cl)cc2)O1 (stereo unspecified) | 0.71 | 9.87 | 7.05
11 | CC1(Cc2ccccc2)CC(S(=O)(=O)c2ccc(/C(N)=N\O)cc2)=C(c2ccc(Br)cc2)O1 (stereo unspecified) | 1.09 | 8.95 | 9.78
12 | CC1(Cc2ccccc2)CC(S(=O)(=O)c2ccc(/C(N)=N\O)cc2)=C(c2ccc(I)cc2)O1 (stereo unspecified) | 1.22 | 6.63 | 8.08
13 | CC1(Cc2ccccc2)CC(S(=O)(=O)c2ccc(/C(N)=N\O)cc2)=C(c2ccc([N+](=O)[O-])cc2)O1 (stereo unspecified) | 0.98 | 18.8 | 18.5
14 | C[C@@H]1[C@H](O)[C@@H](C)/C=C/C=C/C=C/C=C/C=C/C=C/C=C/[C@H](O[C@@H]2O[C@H](C)[C@@H](O)[C@H](N)[C@@H]2O)C[C@@H]2O[C@](O)(C[C@@H](O)C[C@@H](O)[C@H](O)CC[C@@H](O)C[C@@H](O)CC(=O)O[C@H]1C)C[C@H](O)[C@H]2C(=O)O [AMPHOTERICIN B] | 4.08 | 0.77 | 3.14
15 | COc1cccc2c1C(=O)c1c(O)c3c(c(O)c1C2=O)C[C@@](O)(C(=O)CO)C[C@@H]3O[C@H]1C[C@H](N)[C@H](O)[C@H](C)O1 [DOXORUBICIN] |  |  | 0.02
16 | N=C(N)c1ccc(OCCCCCOc2ccc(C(=N)N)cc2)cc1 [PENTAMIDINE] | 0.16 | 6.29 | 1.03
